# The list is not random: actives were taken first. Their share in the collection is about 1.1%.
# S1P3 antagonist: S1P3 (human) receptor antagonism; actives 0.27% (n = 170,000); AID 485; inhibition, % at 4.98 µM; CHO S1P3 NFAT-BLA reporter, FRET fluorescence, antagonist mode;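 active = inhibition above the plate cutoff, the mean inhibition of test wells on that plate plus 3 SD, cut at about 28% in these data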;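 also: cells challenged with S1P at its EC80 of 0.8 µM; blue over green emission ratio from cleaved BLA substrate after 4 h stimulation; 0% = S1P-stimulated wells and 100% = unstimulated DMSO-only wells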
# TNAP inh hi DEA: blocks human TNAP under high phosphate acceptor concentration. actives 0.03% (n = 200,000). inhibition, % at 20 µM. purified TNAP, CDP-star luminescence, 1 M DEA. AID 1135. P05186;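 active = over 50% inhibition of tissue-nonspecific alkaline phosphatase at 20 µM in the single-dose screen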;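 also: plate controls were DMSO wells for no effect and EDTA-quenched wells as full inhibition for full effect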
# Target sequence (P05186 whole entry, looked up): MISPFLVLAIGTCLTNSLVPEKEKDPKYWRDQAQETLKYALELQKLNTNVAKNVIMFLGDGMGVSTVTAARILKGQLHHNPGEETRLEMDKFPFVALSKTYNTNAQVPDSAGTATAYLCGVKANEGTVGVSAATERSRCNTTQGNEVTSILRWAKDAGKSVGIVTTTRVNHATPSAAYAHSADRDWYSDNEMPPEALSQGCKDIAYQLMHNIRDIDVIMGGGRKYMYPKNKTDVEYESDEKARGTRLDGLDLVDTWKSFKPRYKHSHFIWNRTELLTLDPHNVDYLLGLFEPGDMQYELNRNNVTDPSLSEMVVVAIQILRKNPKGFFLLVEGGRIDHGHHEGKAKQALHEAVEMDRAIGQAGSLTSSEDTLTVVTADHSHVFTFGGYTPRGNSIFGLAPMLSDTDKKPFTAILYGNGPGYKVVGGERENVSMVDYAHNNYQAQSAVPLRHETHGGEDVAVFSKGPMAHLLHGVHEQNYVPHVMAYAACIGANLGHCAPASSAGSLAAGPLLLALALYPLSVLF
# S1P4 ag: human S1P4 receptor agonism; O95977; S1P4-expressing cell line, agonist reporter assay; activation, % at 4.98 µM; actives 0.35% (n = 220,000); in the data active = activation above about 11%;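 also: 0% = DMSO vehicle and 100% = reference agonist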
# TNAP inh noacc: blocks human TNAP activity with no phosphate acceptor present; P05186; inhibition, % at 20 µM; AID 1012; purified TNAP, CDP-star luminescence, 30 min; actives 0.26% (n = 200,000);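 active = tissue-nonspecific alkaline phosphatase inhibition above about 50% at 20 µM in the single-dose screen, limit read from the data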;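 also: 0% = DMSO negative control and 100% = EDTA positive control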
# TNAP act hiacc: TNAP (human) activation, high acceptor. P05186. purified TNAP, CDP-star luminescence, 1 M DEA, 30 min; active compounds read high; 0 = EDTA background, 1 = DMSO-only activity. activation factor at 20 µM. 200,000 tested, under 10 active. AID 1136;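 active = activation factor at least 2 at 20 µM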
#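 Test system – human TNAP · Doses – 20 µM single point · Incubation – 30 min, room temperature · Signal – luminescent substrate turnover signal · Read-out basis – activation factor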
# S1P4 antagonist: antagonists of human S1P4 receptor; O95977; S1P4-expressing cells, antagonist mode, reporter read-out; inhibition, % at 4.98 µM; actives 0.26% (n = 220,000); AID 1510; in the data active = inhibition above about 29%;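 also: 0% = wells stimulated with agonist and 100% = vehicle wells without agonist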
# The depositor's hits bear a star; i = inactive; / = not tested or not shown.
SMILES,S1P3 antagonist,TNAP inh hi DEA,S1P4 ag,TNAP inh noacc,TNAP act hiacc,S1P4 antagonist
CCC(=O)n1nc(-c2cccnc2)nc1NCc1cccs1,-23,4,-1,69*,1,2
C=CCNC(=O)COC(=O)c1cc(S(=O)(=O)N2CCCCC2)ccc1Cl,-13,-1,1,-3,1,-17
O=C(CSc1n[nH]c(-c2ccccc2)n1)NC(=O)NCc1ccco1,-6,-7,-1,63*,1.1,6
O=C(COc1ccccc1C(=O)N/N=C\c1ccc(O)c(O)c1)N/N=C/c1ccc(O)c(O)c1,/,60*,1,92*,0.4,-3
Cc1c(Br)c(=O)oc2c(Br)c(O)c(O)cc12,-1,2,3,50*,1,-5
Cc1[nH]c2ccccc2c1C(=O)C(=O)NCc1ccco1,-12,-1,-1,-6,1,4
COc1ccc(C(=O)NNC(=O)c2snnc2C)cc1,-5,/,0,/,/,11
Cc1ccc(S(=O)(=O)N2CCOCC2)cc1C(=O)N1CCN(S(=O)(=O)c2cccs2)CC1,20,/,0,/,/,-1
O=C1OCCC1Sc1nnc(-c2cccnc2)n1-c1ccccc1F (configuration not stated),-5,-8,3,-11,1.1,-19
O=C(N/N=C\c1cccc([N+](=O)[O-])c1O)C1COc2ccccc2O1 (configuration not stated),-13,10,0,53*,0.9,-8
CCOc1ccc(-c2cc(N3C(=O)Nc4ccccc4N3O)n[nH]2)cc1,-1,-5,0,52*,1.1,8
COc1ccc(NC(=O)c2c(NC(=O)CNCc3ccco3)sc3c2CCC3)c(OC)c1,70*,-8,2,-15,1.1,-55
O=C1C2C3C=CC(CO)(O3)C2C(=O)N1c1ccccc1-c1ccccc1 (configuration not stated),-18,0,-2,-11,1,31*
CC1=NNC(=O)/C1=C\c1cn(-c2ccccc2)nc1-c1cccs1,-16,-1,2,3,1,3
CC(=O)NCCCc1nc2ccccc2n1Cc1cc(C)ccc1C,12,-1,1,-4,1,-2
CNC(=O)c1[nH]cnc1C(=O)N[C@@H](Cc1ccccc1)C(=O)OC(C)(C)C,-12,-1,0,-1,1,8
CCn1c(SCC(=O)Nc2sc3c(c2C#N)CCCC3)nnc1-c1ccncc1,/,77*,-1,58*,0.2,0
CC1(C)CC(=O)CC(=Nc2ccc(C(=O)O)cc2)C1,103*,-4,0,-15,1,-8
CCCc1cc(C(=O)Nc2cc(OC)c(Cl)cc2OC)no1,-19,1,3,-6,1,-10
Cc1cccc(C)c1NC(=O)COC(=O)c1cccnc1,-1,-1,3,-9,1,0
COC(=O)CC1C(=O)NC2CCCCC2N1C(=O)CCl (configuration not stated),1,/,-1,/,/,-19
CCOC(=O)c1n[nH]c2ccccc12,/,-2,1,58*,1,-26
COc1ccc(Nc2nc(Cl)nc(NCCO)n2)cc1,-4,2,0,-8,1,-17
CCC(C(=O)Nc1ccc(C)cc1)c1ccccc1 (configuration not stated),27,2,0,-1,1,2
Oc1cc2c(cc1O)C1c3ccc(O)c(O)c3OCC1(O)C2 (configuration not stated),-7,34,1,87*,0.7,8
SMILES,S1P3 antagonist,TNAP inh hi DEA,S1P4 ag,TNAP inh noacc,TNAP act hiacc,S1P4 antagonist
O=C(N/N=C/C=C/c1ccccc1[N+](=O)[O-])c1cc(-c2ccccc2)n[nH]1,12,7,-4,64*,0.9,-7
O=C(CSc1nnc2ccccn12)N1CCc2ccccc21,6,1,0,-2,1,-5
Cc1nc([N+](=O)[O-])cn1CC(O)c1ccc(F)cc1 (configuration not stated),-5,/,0,/,/,-8
CC(C)c1nc(SCC(=O)Nc2cccc(S(N)(=O)=O)c2)n[nH]1,/,-2,-4,57*,1,23
Cc1ccc2oc(-c3ccc(NC(=O)CC(C)C)cc3)nc2c1,54*,-2,0,-10,1,14
CCN(CC)c1ccc(NC(=O)Cn2c(C(C)NC(=O)c3ccc(C)cc3)nc3ccccc32)cc1 (configuration not stated),-12,-134,2,i,2.3*,-13
CS(=O)(=O)n1nc(-c2ccc(Cl)cc2)nc1SCc1ccccc1,/,0,-4,68*,1,9
COc1cc(/C=C2/SC(=S)N(CC3CCCO3)C2=O)ccc1O (configuration not stated),-5,56*,1,36,0.4,-6
COc1cc(/C=C2\SC(=S)N(Nc3ccccc3)C2=O)ccc1O,-9,55*,0,44,0.4,-17
O=C1C=CC(=O)N1CCCCCCN1C(=O)C=CC1=O,5,1,0,-5,1,79*
CCOc1ccc(C2C(C(=O)O)CCC(=O)N2C2CCCCC2)cc1 (configuration not stated),-1,-1,1,-14,1,-3
O=C(CNc1n[nH]c(=O)[nH]c1=O)N/N=C/c1ccccc1,-9,/,1,/,/,-2
Nc1nc(-c2cc(Cl)cc(Cl)c2OC(F)F)cs1,6,-7,-3,-7,1.1,7
Cc1nn(-c2ccc(Cl)nn2)c(=O)c2ccccc12,-17,-3,2,-8,1,-6
Cc1[nH][nH]c(=O)c1C(c1cc([N+](=O)[O-])ccc1O)c1c(C)[nH][nH]c1=O,-13,77*,1,79*,0.2,20
COc1ccc(C2C(C(=O)NCc3ccccn3)CCC(=O)N2c2cc(OC)c(OC)c(OC)c2)cc1 (configuration not stated),-11,-1,1,-6,1,-3
Cc1c(CCO)sc[n+]1CC(=O)OCCC12CC3CC(CC(C3)C1)C2,-9,4,0,62*,1,4
NNC(=O)c1csc(-c2ccc(C(F)(F)F)cc2Cl)n1,11,/,0,/,/,-13
O=C(CN1CCN(S(=O)(=O)c2ccc(F)cc2)CC1)c1ccc(O)c(O)c1,10,2,-1,56*,1,4
O=c1c2ccccc2[nH]c(=S)n1CCCN1CCN(C2CCCCC2)CC1,70*,-2,1,-7,1,-4
CCOc1cc(/C=C2\SC(=S)N(Nc3ccccc3)C2=O)ccc1O,/,49,1,38,0.5,-12
Cn1c(=NC(=O)C(C)(C)C)sc2cccc(F)c21,16,/,1,/,/,-3
Cc1cc(C)n(CCNc2nc3nonc3nc2N2CCCCC2)n1,-1,-2,1,-3,1,-17
O=C(CSC(=S)N1CCSCC1)c1ccc(Cl)cc1,16,-1,1,-12,1,-18

# High-throughput results from PubChem.
